In paper PMC5697680 (Clinical Pharmacology in Drug Development, 2017):

Legend:
Tolerability assessment = format: in vivo, healthy adults
Procedure, shortened: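 Healthy adults (18-65 years) got five single oral 20 mg doses of test compound (granule suspension or dispersible tablet in low- or high-mineral water, immediate or after 30-minute hold). Dosing followed a Latin square, fasted in the morning, with at least 7 days' washout. AEs and SAEs were recorded from first dose to follow-up at least 7 days post-dose, along with labs, vital signs, ECG and physical exams. Results were summarized as subject numbers and percentages.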

[1] = cited from earlier work
[2] = system: OCT2/MATE renal transporter; settings: results in increased exposure to OCT2 substrates such as metformin; cited from earlier work

In the case of `C[C@@H]1CCO[C@H]2Cn3cc(C(=O)NCc4ccc(F)cc4F)c(=O)c(O)c3C(=O)N12` [DTG, Dolutegravir], the “AEs reported, number of subjects” value (Tolerability assessment; 15 participants, all five single 20 mg treatments) is reported as 9 subjects, the “SAEs, AEs leading to withdrawal, or deaths” value (Tolerability assessment; 15 participants, all treatments) is reported as “No SAEs” and the “drug‐related AEs (nausea, mild), number of subjects” value (Tolerability assessment; two reports of nausea in one subject, resolved on the same day) is reported as 1 n. The “reduction of DTG exposure by magnesium‐ and aluminum‐containing antacid” value ([1]; concomitant administration) was 70%, the “reduction of DTG plasma exposure by calcium supplement” value ([1]; fasting conditions) was 39% and the “reduction of DTG plasma exposure by iron supplement” value ([1]; fasting conditions) was 54%. For the same molecule, the “effect on OCT2/MATE renal transporter” value [2] was “inhibition”.
